Source: article PMC2233905 (The Journal of General Physiology, 2004)

Columns and labels:
hEag1 channels [1] = molecular target: T1, hEag1 channels (Homo sapiens, UniProt O95259); assay: Cell-attached patch recordings of hEag1 currents, drug in bath; assay type: cell-based; conditions: 140 mM external K+, 60 mV
T1 sequence (O95259 1-989): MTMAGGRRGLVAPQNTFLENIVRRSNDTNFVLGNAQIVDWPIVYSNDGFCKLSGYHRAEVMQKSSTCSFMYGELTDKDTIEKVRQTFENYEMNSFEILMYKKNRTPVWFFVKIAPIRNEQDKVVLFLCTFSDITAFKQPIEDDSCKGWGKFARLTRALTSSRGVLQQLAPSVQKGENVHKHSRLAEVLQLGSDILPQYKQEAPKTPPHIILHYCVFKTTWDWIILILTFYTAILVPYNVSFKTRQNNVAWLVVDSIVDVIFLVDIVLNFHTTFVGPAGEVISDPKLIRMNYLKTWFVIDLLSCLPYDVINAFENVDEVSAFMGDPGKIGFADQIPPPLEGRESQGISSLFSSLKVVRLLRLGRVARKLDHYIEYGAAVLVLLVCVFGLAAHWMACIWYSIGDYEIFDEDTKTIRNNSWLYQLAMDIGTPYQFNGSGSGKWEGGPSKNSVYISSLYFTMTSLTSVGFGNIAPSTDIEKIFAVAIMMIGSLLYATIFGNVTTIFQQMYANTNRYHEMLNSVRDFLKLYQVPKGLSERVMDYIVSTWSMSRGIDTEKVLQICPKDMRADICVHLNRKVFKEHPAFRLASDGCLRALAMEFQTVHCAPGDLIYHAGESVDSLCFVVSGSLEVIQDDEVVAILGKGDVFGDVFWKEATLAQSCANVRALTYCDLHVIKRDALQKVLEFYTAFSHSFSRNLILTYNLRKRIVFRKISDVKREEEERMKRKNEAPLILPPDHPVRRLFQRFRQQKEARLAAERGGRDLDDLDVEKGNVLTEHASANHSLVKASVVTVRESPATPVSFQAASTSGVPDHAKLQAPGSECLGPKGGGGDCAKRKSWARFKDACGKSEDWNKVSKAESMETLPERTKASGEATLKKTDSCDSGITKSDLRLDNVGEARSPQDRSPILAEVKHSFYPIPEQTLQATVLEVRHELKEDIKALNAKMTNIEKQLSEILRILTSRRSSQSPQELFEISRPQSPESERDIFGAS
How it was run: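 hEag1-expressing cells grown 24–72 h on poly-L-lysine-coated coverslips; cell-attached patches at room temperature. Bath held 140 mM K+; pipette held control external solution (160 NaCl, 2.5 KCl, 2 CaCl2, 1 MgCl2, 10 HEPES, pH 7.4) without glucose. 1-s steps to 60 mV from −70 mV were recorded before, during and after washout of bath-applied drug.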

[2] = Ionization: pKa and calculated protonated fractions; assay type: physicochemical
How it was run: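 Fractions of unprotonated, monoprotonated and diprotonated test compound were calculated from its two pKa values at pH 6.4, 7.4 and 8.4. The diprotonated percentage was 100 × [H+]2 divided by the summed-species denominator. Protonated fractions in the pH 7.4 recording solution were predicted the same way.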

hEag1 channels [3] = molecular target: T1, hEag1 channels; assay: Inside-out patch recordings of hEag1 currents; assay type: cell-based
How it was run: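 Inside-out patches from hEag1-expressing cells at room temperature. Pipette: 145 NaCl, 5 KCl, 3 CaCl2, 1 MgCl2, 10 HEPES/NaOH pH 7.4. Successive 6-s pulses at 80 mV with drug applied for 2.5 s. Current ratios to preapplication traces were fitted with a single exponential to give the block time constant.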

hEag1 channels [4] = molecular target: T1, hEag1 channels; assay: Outside-out patch recordings of hEag1 currents; assay type: cell-based
How it was run: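 Outside-out patches from hEag1-expressing cells at room temperature. Successive 6-s recordings at 80 mV; drug applied to the extracellular face for 2.5 s, then removed. Currents were divided point-wise by control traces, and the time course was fitted with a single exponential to give the block or equilibration time constant and the steady-state fraction blocked.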

hEag1 channels [5] = molecular target: T1, hEag1 channels; assay: Whole-cell patch-clamp of hEag1 currents in stably transfected HEK-293 cells; assay type: cell-based
melanoma cells = conditions: ref Gavrilova-Ruch et al., 2002; cited from earlier work
[6] = system: K^+ current of rat sympathetic neurons; conditions: cited from earlier work
[7] = 10 μM imipramine or 1 μM astemizole
[8] = 200 μM internal TEA, 80 mV, 10 μM imipramine or 1 μM astemizole
[9] = control, 80 mV, 10 μM imipramine or 1 μM astemizole

With CN(C)CCCN1c2ccccc2CCc2ccccc21 [imipramine] the “block of channels in cell-attached patches by bath application” value (hEag1 channels [1]) was “blocked”, the protonated fraction ([2]; pH 6.0) was 99.97% and the predicted protonated fraction ([2]; pH 7.4 recording solution) was 99%. For the same compound, the “effect on current, direct application to inside-out patches” value (hEag1 channels [3]; 25 μM, bath pH 6.0, 80 mV) was “complete current suppression”, the “time constant of block in inside-out patches” value (hEag1 channels [3]; bath pH 6.0, pipette pH 7.4, 80 mV) was 155 ms and the “reversal of block on 2-s washout during the depolarization” value (hEag1 channels [3]; inside-out patches) was “fully reversed”. The “time constant of block (equilibration of neutral drug) in outside-out patches” value (hEag1 channels [4]; bath pH 6.0, pipette pH 7.4) was 182 ms, the inhibition at 25 µM (hEag1 channels [4]; read-out: current inhibition in outside-out patches) was about 30% and the “voltage dependence of block” value (hEag1 channels [5]) was “strongly voltage dependent”. The “k of exponential fit to τclose(V) (tail current deactivation)” value (hEag1 channels [5]; [7]) was −0.039, the “τ(0) of exponential fit to τclose(V) (tail current deactivation)” value (hEag1 channels [5]; [7]) was 65.13 ms and the “effect on whole-cell current when added to the intracellular solution” value (hEag1 channels [5]; 100 μM in intracellular pH 6.4 solution (unpublished data)) was “no evident reduction”. For the same compound, the “reduction of potency in the presence of internal TEA” value (hEag1 channels [5]; 200 μM internal TEA) was about 50%, the current blocked (hEag1 channels [5]; [8]) was 39 ± 3% and the τblock (hEag1 channels [5]; [8]) was 86 ± 5 ms. For the same compound, the “effect of external TEA on the block” value (hEag1 channels [5]; 7 mM external TEA) was “did not affect”, the current blocked (hEag1 channels [5]; [9]) was 77 ± 2% and the τblock (hEag1 channels [5]; [9]) was 35 ± 4 ms. For the same compound, the “slope of logIC50 versus difference between pHext and pHint” value (hEag1 channels [5]; linear fit) was −0.86, the “slope of linear fit of τblock^−1 versus concentration” value (hEag1 channels [5]; nonsaturating concentrations, 80 mV) was 2.5 s^−1μM^−1 and the “slope of linear fit of τblock^−1 versus concentration” value (hEag1 channels [5]; pHext 7.4, pHint 6.4) was 12.6 s^−1μM^−1. The “time constant of block washout” value (hEag1 channels [5]; pHext 7.4, pHint 6.4) was 46 ± 8 s, the “slope of linear fit of τblock^−1 versus concentration” value (hEag1 channels [5]; pHext 7.4, pHint 7.4) was 3.4 s^−1μM^−1 and the “time constant of block washout” value (hEag1 channels [5]; pHext 7.4, pHint 7.4) was 19 ± 6 s. The “slope of linear fit of τblock^−1 versus concentration” value (hEag1 channels [5]; pHext 7.4, pHint 8.4) was 0.9 s^−1μM^−1, the “time constant of block washout” value (hEag1 channels [5]; pHext 7.4, pHint 8.4) was 6 ± 1 s and the “Hill coefficient of fit to τblock versus concentration” value (hEag1 channels [5]; whole-cell, 80 mV) was 1.27. For the same compound, the “time constant of current decay (τblock) at the IC50 concentration” value (hEag1 channels [5]; whole-cell, 80 mV) was about 50 ms, the “τblock, maximum of Hill fit” value (hEag1 channels [5]; whole-cell, 80 mV) was 86.7 ms and the “τblock, minimum of Hill fit” value (hEag1 channels [5]; whole-cell, 80 mV) was 11.6 ms. The “fraction of the membrane electric field sensed at the binding site” value (hEag1 channels [5]; z = 1, fit of IC50 versus test potential) was 39% and the “effect on proliferation rate” value (melanoma cells) was “significant reduction”.
In the case of C[N+](C)(C)CCC=C1c2ccccc2CCc2ccccc21 [N-methyl-amitriptyline], the “effect on whole-cell K+ current when included in the patch pipette” value ([6]; 50 μM in pipette, ref Wooltorton and Mathie (1995)) is listed as “does not inhibit”.
In the case of C[N+](C)(C)CCCN1c2ccccc2CCc2ccccc21.[I-] [N-methyl-imipramine, N-methyl-imipramine iodide], the “effect on current, applied to the extracellular side in outside-out patches” value (hEag1 channels [4]; 5 μM, external and internal pH 7.4) is reported as “virtually no effect”.
Work on CC[N+](CC)(CC)CC [TEA] yielded a hEag1 current blocked (hEag1 channels [5]; 80 mV, 200 μM in the internal solution (unpublished data)) of about 50% and a hEag1 current blocked (hEag1 channels [5]; 80 mV, 7 mM in the external solution (unpublished data)) of about 50%.
In the case of CN(C)CCC=C1c2ccccc2CCc2ccccc21 [amitriptyline], the current blocked ([6]; 50 μM, ref Wooltorton and Mathie, 1995) is listed as about 90%.
